Bioassay records from PubChem.
Sampled rows, rich in hits. Any-hit rate of the full collection: about 1.8%.
MC4R barr agon: MC4R agonists recruiting beta-arrestin, primary screen, cell-based, luminescence, agonist arm of biased-ligand search; hit rate 0.98% among 360,000; U2OS MC4R beta-arrestin complementation; percent of melanotan II response, DMSO zero; Melanocortin receptor 4 (Homo sapiens), P32245; activation, % at 8.9 µM;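 active = activation above a per-plate cutoff, the mean activation of sample wells on that plate plus 3 SD, cut at about 8% in these data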
NOD2-RIPK2 inh: NOD2-RIPK2 binding disruptors in cells, primary screen, fluorescence, CHO cells, BLA complementation; hit rate 0.38% among 360,000; CCF4 ratio; Receptor-interacting serine/threonine-protein kinase 2 (Homo sapiens), O43353; inhibition, % at 4.98 µM; in the data active = inhibition above about 21%;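 note: 0% = vehicle only and 100% = reference blocker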
Target sequence (O43353 whole entry, looked up): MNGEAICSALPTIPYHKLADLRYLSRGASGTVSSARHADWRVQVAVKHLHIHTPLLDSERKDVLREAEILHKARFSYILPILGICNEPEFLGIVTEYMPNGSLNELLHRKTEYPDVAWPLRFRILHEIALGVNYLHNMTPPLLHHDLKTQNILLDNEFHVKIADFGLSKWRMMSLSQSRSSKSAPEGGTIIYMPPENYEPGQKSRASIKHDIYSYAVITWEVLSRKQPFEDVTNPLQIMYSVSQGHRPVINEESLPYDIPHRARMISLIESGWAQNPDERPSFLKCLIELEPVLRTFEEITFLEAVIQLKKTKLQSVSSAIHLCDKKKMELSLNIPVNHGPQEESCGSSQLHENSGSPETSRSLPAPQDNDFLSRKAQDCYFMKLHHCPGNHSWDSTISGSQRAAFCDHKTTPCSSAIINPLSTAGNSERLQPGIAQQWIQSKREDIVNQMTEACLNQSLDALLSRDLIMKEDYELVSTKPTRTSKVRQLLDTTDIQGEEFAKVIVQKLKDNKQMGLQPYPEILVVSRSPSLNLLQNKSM
TLR4-MyD88 BLA: inhibitors of TLR4-MyD88 association in cells, primary screen, cell-based, HeLa CL3-4, BLA complementation, FRET ratio; AID 861, 2007; Toll-like receptor 4 (Homo sapiens) + Myeloid differentiation primary response protein …; inhibition, % at 8.4 µM; hit rate 0.18% among 200,000; HeLa CL3-4 TLR4/MyD88 BLA complementation; in the data active = inhibition above about 25%;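 note: 0% = vehicle and 100% = reference inhibitor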
TLR9-MyD88 inh: inhibitors of TLR9-MyD88 association in cells, primary screen, cell-based, CHO, BLA complementation, fluorescence | CCF4 FRET ratio | inhibition, % at 4.98 µM | hit rate 0.21% among 340,000 | AID 504734, 2011;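 active = inhibition above the mean over all tested compounds plus 3 SD, cut at about 21% in these data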;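 note: 0% = DMSO only wells and 100% = clavulanate BLA inhibitor control wells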
MC4R antagonist: MC4R antagonists of cAMP signaling, primary screen, cell-based, TR-FRET, antagonist arm of biased-ligand search; MC4R-expressing cells, MTII-stimulated cAMP, LANCE TR-FRET; inhibition, % at 6.5 µM; hit rate 0.48% among 360,000; AID 540295, 2011;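 active = inhibition above its plate's cutoff, the mean of tested wells on that plate plus 3 SD, cut at about 29% in these data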;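 note: 0% = Melanotan II alone and 100% = Melanotan II plus saturating MCL0020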
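Assay system: human MC4R-expressing U2OS cells; reagent: Melanotan II stimulation of cells; dosing: 6.5 µM single dose; timing: compound 30 min, challenge 1 h, detection 1 h; signal: TR-FRET cAMP assay; replicates: one well per compound, no replicates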
An asterisk follows results filed as active; . = no result shown.

SMILES | MC4R barr agon | NOD2-RIPK2 inh | TLR4-MyD88 BLA | TLR9-MyD88 inh | MC4R antagonist
Cc1cc(NC(=O)c2ccc(C)c([N+](=O)[O-])c2)no1 | 0.5 | -7.2 | -12.1 | -9.2 | 18.9
COc1cc(SC#N)ccc1N=Cc1c(C)[nH]n(-c2ccc(Cl)cc2)c1=O | 0.5 | -4.9 | -8.9 | -4.7 | 5.1
O=C(Cc1cccc2ccccc12)N/N=C/c1ccc(F)cc1 | 14.8* | 0.9 | 3.2 | -6.4 | 1.2
Brc1ccccc1Cn1c(-c2cscn2)nc2ccccc21 | 9.3* | 2.4 | -0.1 | 0.2 | -0.2
COc1ccc(Cl)cc1C(=O)NNC(=O)C1CCCO1 (centres undefined) | -3.9 | 10.2 | . | 8.6 | -1.3
CCNC(=O)C1(C)CCCN(Cc2ccc(Oc3ccccc3)cc2)C1 (centres undefined) | 2.5 | -13.3 | . | . | 4.3
Cc1ccc(C(=O)OC(C)CN2CCN(C)CC2)cc1 (centres undefined) | -1.4 | -0.1 | . | -10.5 | -3.0
COC(=O)C1=C(C(=O)OC)[C@]2([C@@H]3CCCCN[C@@H](Cc4ccccc4)C(=O)N3Cc3ccccc3)C=C[C@H]1O2 | 1.8 | -11.6 | . | -13.4 | 16.1
COc1cc(NC(=O)c2cc3ccccc3o2)c(OC)cc1Br | 19.8* | -8.9 | -14.9 | 2.5 | 2.5
NC(Cc1ccc(C(F)(F)F)cc1)c1csc(Nc2ccccn2)n1 (centres undefined) | 7.4 | -3.8 | . | . | 0.4
O=C1CCC(=O)c2ccc3c4c(ccc1c24)CC3 | 0.1 | -8.2 | . | -9.8 | -4.5
Cc1ccc(-c2nnc(SCC(=O)Nc3ccc(S(=O)(=O)N4CCCCCC4)cc3)o2)cc1 | 9.3* | -5.5 | -15.3 | -7.9 | 4.9
O=C(CCCN1C(=O)S/C(=C\c2ccccc2)C1=O)NNC(=O)c1ccccc1O | 8.4* | 2.9 | 15.7 | 6.6 | 2.4
COc1ccc(OCC(=O)Nc2ccc3oc(-c4ccncc4)nc3c2)cc1 | -1.2 | -3.0 | 1.5 | -6.5 | -0.8
Cc1cc(C(=O)OCC(=O)Nc2nc(-c3ccccc3)cs2)c(C)o1 | 8.5* | -6.9 | -9.6 | 5.0 | 13.0
Cc1ccccc1OCc1nnc(SCC(=O)Nc2ccc3c(c2)OCO3)n1C | -2.3 | -1.4 | -13.5 | 0.1 | -3.1
CCOC(=O)C1CCN(C(=O)N(CC)CC)CC1 | -1.0 | -0.4 | -7.0 | 2.5 | 4.6
O=C(c1cccc(C(F)(F)F)c1)N1CCc2c([nH]c3ccccc23)C1C(F)(F)F (centres undefined) | 8.8* | -21.7 | . | 6.1 | 9.5
CCCCC(=O)N/N=C/c1ccc(-c2ccc([N+](=O)[O-])cc2)o1 | -1.6 | 8.8 | 19.8 | 16.7 | -7.7
O=C(CS(=O)(=O)c1ccc(Cl)cc1)N1CCN(c2ccccc2)CC1 | -0.3 | 7.7 | . | -3.5 | -1.2
CCSc1ccc([C@@H]2[C@@H]3C(=O)N(CC)C(=O)[C@@H]3[C@]3(C(=O)OC)CCCN23)cc1 | -1.9 | 9.4 | . | 4.6 | 12.2
Cc1ccccc1OCC(=O)Nc1cccc(Cl)c1C | 8.6* | -0.1 | . | -13.9 | 3.8
COc1cc(NC(=O)c2cc(Cl)ccc2Cl)ccc1-c1cc2ccccc2oc1=O | 13.8* | -9.0 | 3.9 | -2.0 | -2.1
Cc1cc(C)cc(NC(=O)CSc2nc(CSc3ccc(Cl)cc3)cc(=O)[nH]2)c1 | 8.6* | -21.8 | . | 5.4 | 4.7
O=C(Nc1ccc(F)cc1F)c1ccc2nc(N3CCOCC3)sc2c1 | -1.9 | -13.9 | . | -0.7 | 8.8
SMILES | MC4R barr agon | NOD2-RIPK2 inh | TLR4-MyD88 BLA | TLR9-MyD88 inh | MC4R antagonist
Cc1ccc(-c2nn(-c3ccccc3)cc2CNCc2ccccc2)cc1 | 9.5* | 13.6 | 2.7 | . | 0.3
COc1ccc2c3c(ccc2c1)C(=O)/C(=C/O)CC3 | 26.1* | -6.0 | . | 3.6 | 11.3
CCOc1ccc(NC(=O)C2CC(=O)N(c3ccc4c(c3)OCCO4)C2)cc1OCC (centres undefined) | -2.8 | -5.5 | . | -7.1 | 11.2
CCOc1ccc(Br)cc1S(=O)(=O)Nc1cccc(S(=O)(=O)N2CCOCC2)c1 | -1.2 | -5.6 | . | -6.8 | 7.9
O=C1NC[C@H](CCCCN2C[C@H](Cc3ccc(O)cc3)N(CCC3CCCCC3)C(=O)C2=O)N(CCc2ccc(O)cc2)C1=O | . | -0.1 | . | . | .
COc1ccc(/C=C/C(=O)Nc2cc(C)nn2-c2nc3ccccc3n2Cc2cccc([N+](=O)[O-])c2)cc1 | 8.6* | -9.1 | -7.8 | -12.3 | -2.3
Cc1cc(NC(=O)c2ccc(Br)c([N+](=O)[O-])c2)no1 | 9.3* | -1.0 | -1.4 | -6.0 | 19.0
O=C(CCCN1C(=O)/C(=C\c2cccs2)SC1=S)Nc1ccccc1O | 8.9* | -16.6 | . | 5.7 | -2.7
N#C/C(=C\c1ccco1)c1nc2ccccc2s1 | 3.7 | 0.9 | -0.4 | -5.8 | 5.7
O=C(/C=C/c1cccc([N+](=O)[O-])c1)c1ccc([N+](=O)[O-])o1 | -3.4 | 5.4 | . | 7.5 | 29.8*
OCCC1CN(Cc2cc3c(cc2Cl)OCO3)CCN1C1CCCC1 (centres undefined) | -0.4 | 2.5 | -1.7 | 7.1 | 4.4
O=C(Nc1cc(C(F)(F)F)cc(C(F)(F)F)c1)c1ccc(Cn2cc(C(F)(F)F)ccc2=O)cc1 | 8.4* | 5.9 | -10.4 | 3.6 | 3.1
O=C(OCn1ncc(Br)c(Br)c1=O)c1ccc(F)cc1 | -0.2 | 74.3* | 16.5 | 34.5* | 47.1*
Cn1c(/C=C/c2ccc(Br)cc2)nc2ccccc2c1=O | 9.0* | 8.5 | . | -0.8 | 25.6
O=C(NCc1ccccc1)C(c1ccncc1)n1c(=O)c(-c2ccco2)nc2ccccc21 (centres undefined) | . | -8.7 | . | . | .
CC(C)NC(=O)Cn1cc(C(=O)C(=O)N2CCOCC2)c2ccccc21 | -2.9 | -9.7 | . | -4.6 | 13.0
Cc1ccccc1CNC(=O)CC1C(=O)NCCN1CC1CCCCC1 (centres undefined) | -0.1 | 0.2 | -7.7 | 2.9 | 8.6
CC1CCc2c(sc3nc(C(C)(C)C)nc(N4CCN(C(=O)CCl)CC4)c23)C1 (centres undefined) | 18.9* | 12.5 | . | -10.7 | 23.3
N#CCC(=O)N/N=C/c1cn(Cc2ccc(Cl)c(Cl)c2)c2ccccc12 | 20.4* | -4.5 | . | 7.9 | -7.7
CCN(CC(=O)NCc1cccs1)S(=O)(=O)c1cccc(Br)c1 | 0.3 | 8.9 | . | 3.6 | 11.8
Cc1cccc(CN2C(=O)N/C(=C/c3ccc(C)s3)C2=O)c1 | 9.2* | 9.4 | 3.2 | 6.6 | -15.4
Clc1cccc(Cl)c1CSc1nnc(-c2ccncc2)s1 | 30.8* | -0.8 | . | -3.9 | 6.6
S=C(NCCCN1CCOCC1)NN=C1c2ccccc2-c2ccccc21 | -1.9 | -16.9 | . | -18.2 | 0.2
